Active and inactive are the calls of the source. No cut-off for these calls is given here.
What was measured:
[1] = Ratio of drug level in brain against plasma in rat by MBUA method after 5 min; type: ADME, organism-based; settings: brain and plasma
[2] = molecular target: Muscarinic acetylcholine receptor M1 (Homo sapiens) (UniProt P11229); experiment: Inhibition of M1 receptor at 1 uM
[3] = Oral bioavailability in rat at 5 mg/kg; type: ADME, organism-based; settings: in vivo
[4] = molecular target: Delta-type opioid receptor (Homo sapiens) (UniProt P41143); experiment: Inhibition of human delta opioid receptor at 1 uM
[5] = molecular target: Phosphodiesterase 3 (Homo sapiens) (UniProt Q14432+Q13370); experiment: Inhibition of PDE3 at 1 uM; type: protein assay
MAO-B = MAO-B (Homo sapiens, UniProt P27338); experiment: Inhibition of MAO-B at 1 uM
[6] = molecular target: B2 bradykinin receptor (Homo sapiens) (UniProt P30411); experiment: Inhibition of B2 receptor at 1 uM
[7] = molecular target: Serotonin 3 (5-HT3) receptor (Homo sapiens) (UniProt P46098+A5X5Y0+O95264+Q70Z44+Q8WXA8); experiment: Inhibition of 5HT3 receptor at 1 uM; type: protein-complex assay
[8] = molecular target: 5-hydroxytryptamine receptor 7 (Homo sapiens) (UniProt P34969); experiment: Inhibition of 5HT7 receptor at 1 uM
[9] = molecular target: Phosphodiesterase 1 (Homo sapiens) (UniProt P54750+Q01064+Q14123); experiment: Inhibition of PDE1 at 1 uM; type: protein assay
Rattus norvegicus [10] = experiment: Reversal of amphetamine-induced gating deficit in Sprague-Dawley at 1 mg/kg, iv; type: functional, organism-based; parameters: dose 1 mg/kg
How it was run: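 Anesthetised rats; d-amphetamine 1 mg/kg iv given to disrupt auditory gating recorded in the hippocampal CA3 region (conditioning vs test responses, analogous to human P50). Agonist given iv afterwards; read-out is % gating versus amphetamine-alone. The 10 mg/kg dose was run as a separate experiment. Brain drug levels were measured after the iv doses.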

[11] = molecular target: Adenosine receptor A3 (Homo sapiens) (UniProt P0DMS8); experiment: Inhibition of adenosine A3 receptor at 1 uM
Cytochrome P450 2D6 = Cytochrome P450 2D6 (Homo sapiens, UniProt P10635); experiment: Inhibition of CYP2D6; type: ADME
Homo sapiens [12] = species: Homo sapiens; experiment: Inhibition of Small conductance calcium-activated potassium channel at 1 uM
[13] = molecular target: Somatostatin receptor (Homo sapiens) (UniProt P35346+P30874+P31391+P30872+P32745); experiment: Inhibition of sst receptor at 1 uM; type: protein assay
[14] = molecular target: Substance-K receptor (Homo sapiens) (UniProt P21452); experiment: Inhibition of NK2 receptor at 1 uM
[15] = molecular target: Tyrosine 3-monooxygenase (Homo sapiens) (UniProt P07101); experiment: Inhibition of tyrosine hydroxylase at 1 uM
Homo sapiens [16] = species: Homo sapiens; experiment: Inhibition of ML1 receptor at 1 uM
[17] = Activity at alpha7-5HT3 chimera expressed in SHEP1 cells by FLIPR assay; type: functional, cell-based; settings: Homo sapiens, SH-EP1
How it was run: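 Cell-based FLIPR functional assay in SH-EP1 cells expressing the α7-5HT3 chimera. Values are the average of at least five experiments for most compounds.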

Homo sapiens [18] = species: Homo sapiens; experiment: Inhibition of stimulated adenylate cyclase at 1 uM
MAO-A = MAO-A (Homo sapiens, UniProt P21397); experiment: Inhibition of MAO-A at 1 uM
[19] = molecular target: Human immunodeficiency virus type 1 protease (Human immunodeficiency virus 1) (UniProt Q72874); experiment: Inhibition of HIV1 protease at 1 uM
[20] = Half life in Sprague-Dawley rat liver microsome; type: ADME; settings: liver microsomes
[21] = molecular target: Neuronal acetylcholine receptor; alpha4/beta2 (Rattus norvegicus) (UniProt P09483+P12390); experiment: Inhibition of [3H]cytisine binding to alpha4beta2 nAChR in rat brain homogenate at 1 uM; type: tissue-based
How it was run: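 Radioligand displacement in rat brain homogenate with [³H]cytisine as the α4β2 ligand; test compound at 1 µM; value reported as % block of binding.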

[22] = molecular target: Calcitonin gene-related peptide type 1 receptor (Homo sapiens) (UniProt Q16602); experiment: Inhibition of CGRP receptor at 1 uM
Rattus norvegicus [23] = experiment: Drug level in Sprague-Dawley rat brain at 10 mg/kg, iv; type: ADME, organism-based; parameters: dose 10 mg/kg, route intravenous; settings: in vivo, read-out: Drug uptake
How it was run: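 Anesthetized rats received d-amphetamine (1 mg/kg, iv) and then the agonist iv in the auditory gating model. Brain concentrations were measured after the iv agonist dose.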

[24] = molecular target: Beta-1 adrenergic receptor (Homo sapiens) (UniProt P08588); experiment: Inhibition of adrenergic beta-1 receptor at 1 uM
[25] = molecular target: Atrial natriuretic peptide receptor (Homo sapiens) (UniProt P20594+P16066+P17342); experiment: Inhibition of ANP receptor at 1 uM; type: protein assay
[26] = molecular target: Prostaglandin G/H synthase 2 (Homo sapiens) (UniProt P35354); experiment: Inhibition of COX2 at 1 uM
[27] = molecular target: Epidermal growth factor receptor (Homo sapiens) (UniProt P00533); experiment: Inhibition of EGFR at 1 uM
[28] = molecular target: D(2) dopamine receptor (Homo sapiens) (UniProt P14416); experiment: Inhibition of D2 receptor at 1 uM
[29] = molecular target: Cathepsin B (Homo sapiens) (UniProt P07858); experiment: Inhibition of cathepsin B at 1 uM

Tyrosine 3-monooxygenase (Homo sapiens), sequence (P07101 whole entry): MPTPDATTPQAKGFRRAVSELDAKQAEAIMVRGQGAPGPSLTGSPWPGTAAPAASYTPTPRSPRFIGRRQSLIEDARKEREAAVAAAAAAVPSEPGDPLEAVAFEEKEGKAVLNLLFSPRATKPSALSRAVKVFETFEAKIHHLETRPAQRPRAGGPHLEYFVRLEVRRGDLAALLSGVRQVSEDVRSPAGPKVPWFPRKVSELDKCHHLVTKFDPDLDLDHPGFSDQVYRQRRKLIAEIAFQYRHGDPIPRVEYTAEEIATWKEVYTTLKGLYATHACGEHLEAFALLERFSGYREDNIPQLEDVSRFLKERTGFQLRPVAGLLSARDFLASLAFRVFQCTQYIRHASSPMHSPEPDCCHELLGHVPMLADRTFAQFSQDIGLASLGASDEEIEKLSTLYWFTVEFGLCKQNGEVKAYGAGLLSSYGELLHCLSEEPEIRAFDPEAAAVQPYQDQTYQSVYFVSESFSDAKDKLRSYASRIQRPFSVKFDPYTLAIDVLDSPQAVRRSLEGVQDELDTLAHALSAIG
Muscarinic acetylcholine receptor M1 (Homo sapiens), sequence (P11229 whole entry): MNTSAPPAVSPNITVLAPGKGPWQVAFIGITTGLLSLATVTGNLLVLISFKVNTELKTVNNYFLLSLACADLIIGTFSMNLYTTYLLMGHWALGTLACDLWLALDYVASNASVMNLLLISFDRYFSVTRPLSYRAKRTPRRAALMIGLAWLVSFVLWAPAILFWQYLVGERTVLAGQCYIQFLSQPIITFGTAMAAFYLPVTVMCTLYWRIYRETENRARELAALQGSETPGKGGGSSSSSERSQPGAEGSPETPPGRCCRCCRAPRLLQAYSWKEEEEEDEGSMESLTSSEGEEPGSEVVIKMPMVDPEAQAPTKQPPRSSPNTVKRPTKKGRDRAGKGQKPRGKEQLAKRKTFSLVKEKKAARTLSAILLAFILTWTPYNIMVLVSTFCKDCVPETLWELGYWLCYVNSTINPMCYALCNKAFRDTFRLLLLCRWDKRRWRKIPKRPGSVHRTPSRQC
Substance-K receptor (Homo sapiens), sequence (P21452 whole entry): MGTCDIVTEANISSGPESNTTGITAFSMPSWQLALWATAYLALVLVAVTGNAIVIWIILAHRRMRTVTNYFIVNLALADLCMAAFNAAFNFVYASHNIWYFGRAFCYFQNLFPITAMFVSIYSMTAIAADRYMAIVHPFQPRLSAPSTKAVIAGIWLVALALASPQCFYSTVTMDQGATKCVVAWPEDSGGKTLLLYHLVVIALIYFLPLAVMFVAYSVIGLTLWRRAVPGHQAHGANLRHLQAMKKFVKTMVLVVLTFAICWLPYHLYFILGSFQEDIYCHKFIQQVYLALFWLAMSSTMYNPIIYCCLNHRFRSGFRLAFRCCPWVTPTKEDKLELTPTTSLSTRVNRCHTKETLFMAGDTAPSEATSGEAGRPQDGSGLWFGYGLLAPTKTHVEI
Beta-1 adrenergic receptor (Homo sapiens), sequence (P08588 whole entry, looked up): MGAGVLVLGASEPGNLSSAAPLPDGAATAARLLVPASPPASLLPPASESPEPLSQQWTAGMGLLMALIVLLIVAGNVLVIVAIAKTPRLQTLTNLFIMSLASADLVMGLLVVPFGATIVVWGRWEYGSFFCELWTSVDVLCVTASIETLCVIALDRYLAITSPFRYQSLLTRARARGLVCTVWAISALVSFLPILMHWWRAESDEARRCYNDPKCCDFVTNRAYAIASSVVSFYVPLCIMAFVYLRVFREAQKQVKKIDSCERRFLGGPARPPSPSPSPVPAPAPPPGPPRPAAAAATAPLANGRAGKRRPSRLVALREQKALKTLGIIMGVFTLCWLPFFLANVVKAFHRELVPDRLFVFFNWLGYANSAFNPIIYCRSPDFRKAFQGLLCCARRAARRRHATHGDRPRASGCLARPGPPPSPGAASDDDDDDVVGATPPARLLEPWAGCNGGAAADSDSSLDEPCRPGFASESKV
Epidermal growth factor receptor (Homo sapiens), sequence (P00533 whole entry): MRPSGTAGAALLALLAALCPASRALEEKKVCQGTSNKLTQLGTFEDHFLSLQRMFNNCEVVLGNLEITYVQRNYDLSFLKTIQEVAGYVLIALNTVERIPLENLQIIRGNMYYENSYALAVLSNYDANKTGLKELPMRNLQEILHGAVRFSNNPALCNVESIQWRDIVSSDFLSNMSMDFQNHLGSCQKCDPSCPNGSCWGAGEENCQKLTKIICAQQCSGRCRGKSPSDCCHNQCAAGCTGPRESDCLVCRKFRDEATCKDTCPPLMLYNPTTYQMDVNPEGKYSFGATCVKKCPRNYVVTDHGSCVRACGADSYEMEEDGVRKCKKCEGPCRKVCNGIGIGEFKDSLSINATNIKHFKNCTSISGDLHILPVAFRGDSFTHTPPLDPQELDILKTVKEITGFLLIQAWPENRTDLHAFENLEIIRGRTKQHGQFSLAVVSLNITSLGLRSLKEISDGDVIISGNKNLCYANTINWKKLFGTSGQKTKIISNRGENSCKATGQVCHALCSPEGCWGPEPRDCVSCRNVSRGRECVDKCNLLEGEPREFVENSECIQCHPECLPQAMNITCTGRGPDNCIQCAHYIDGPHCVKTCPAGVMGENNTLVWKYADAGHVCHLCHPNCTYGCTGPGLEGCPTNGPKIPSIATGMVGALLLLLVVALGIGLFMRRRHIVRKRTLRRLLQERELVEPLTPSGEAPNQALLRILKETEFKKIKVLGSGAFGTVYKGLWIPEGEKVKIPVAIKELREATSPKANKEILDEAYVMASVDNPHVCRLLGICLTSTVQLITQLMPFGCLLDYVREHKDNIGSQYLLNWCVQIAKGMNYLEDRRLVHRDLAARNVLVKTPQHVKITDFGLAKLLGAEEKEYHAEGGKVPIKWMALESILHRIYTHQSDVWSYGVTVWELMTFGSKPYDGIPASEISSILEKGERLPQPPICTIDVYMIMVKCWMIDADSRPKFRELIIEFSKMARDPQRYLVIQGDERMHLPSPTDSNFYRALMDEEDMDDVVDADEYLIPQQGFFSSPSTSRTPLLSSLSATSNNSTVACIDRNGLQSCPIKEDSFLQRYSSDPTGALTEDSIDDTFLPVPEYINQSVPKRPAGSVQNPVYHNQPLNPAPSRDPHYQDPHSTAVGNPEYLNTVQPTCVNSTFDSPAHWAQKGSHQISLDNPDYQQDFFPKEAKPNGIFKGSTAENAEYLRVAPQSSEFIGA
MAO-B, sequence (P27338 whole entry): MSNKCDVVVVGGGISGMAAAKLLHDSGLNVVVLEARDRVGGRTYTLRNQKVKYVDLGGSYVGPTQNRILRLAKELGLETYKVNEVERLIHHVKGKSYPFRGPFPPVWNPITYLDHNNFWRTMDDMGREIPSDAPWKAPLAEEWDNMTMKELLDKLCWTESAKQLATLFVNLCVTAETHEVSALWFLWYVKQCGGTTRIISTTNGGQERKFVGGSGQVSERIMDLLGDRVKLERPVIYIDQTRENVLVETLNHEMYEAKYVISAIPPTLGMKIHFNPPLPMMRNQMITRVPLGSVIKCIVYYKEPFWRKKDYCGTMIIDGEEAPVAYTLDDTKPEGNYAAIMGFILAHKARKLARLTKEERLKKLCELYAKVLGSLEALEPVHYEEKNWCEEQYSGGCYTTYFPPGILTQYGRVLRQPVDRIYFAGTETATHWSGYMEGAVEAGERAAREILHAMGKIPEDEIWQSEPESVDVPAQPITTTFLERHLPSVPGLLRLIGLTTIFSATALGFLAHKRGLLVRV
5-hydroxytryptamine receptor 7 (Homo sapiens), sequence (P34969 whole entry): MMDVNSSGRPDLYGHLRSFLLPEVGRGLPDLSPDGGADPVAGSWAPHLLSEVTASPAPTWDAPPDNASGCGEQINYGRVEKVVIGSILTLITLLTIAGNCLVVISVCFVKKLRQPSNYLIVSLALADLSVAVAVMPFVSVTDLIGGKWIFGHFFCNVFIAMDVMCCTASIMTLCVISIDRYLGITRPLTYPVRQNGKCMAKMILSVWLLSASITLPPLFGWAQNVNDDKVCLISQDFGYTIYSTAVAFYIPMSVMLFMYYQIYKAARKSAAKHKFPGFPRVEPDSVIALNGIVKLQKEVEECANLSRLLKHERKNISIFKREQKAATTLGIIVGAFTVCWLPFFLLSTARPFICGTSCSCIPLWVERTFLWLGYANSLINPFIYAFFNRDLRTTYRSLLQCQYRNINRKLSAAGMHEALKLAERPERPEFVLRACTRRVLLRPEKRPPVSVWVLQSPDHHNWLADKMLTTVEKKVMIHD
Calcitonin gene-related peptide type 1 receptor (Homo sapiens), sequence (Q16602 whole entry): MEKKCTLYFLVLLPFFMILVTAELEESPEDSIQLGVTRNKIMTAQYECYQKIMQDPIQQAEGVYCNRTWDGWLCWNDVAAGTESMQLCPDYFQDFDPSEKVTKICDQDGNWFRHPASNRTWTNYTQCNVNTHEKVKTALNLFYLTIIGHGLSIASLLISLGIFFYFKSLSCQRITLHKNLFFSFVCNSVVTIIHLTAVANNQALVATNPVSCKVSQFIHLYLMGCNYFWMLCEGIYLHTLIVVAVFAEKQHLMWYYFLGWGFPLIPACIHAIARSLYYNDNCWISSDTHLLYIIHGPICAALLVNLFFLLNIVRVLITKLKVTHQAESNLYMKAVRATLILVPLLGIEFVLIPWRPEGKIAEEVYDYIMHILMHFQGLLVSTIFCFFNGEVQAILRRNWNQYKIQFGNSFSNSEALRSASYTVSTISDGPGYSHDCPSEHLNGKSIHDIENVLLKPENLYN
B2 bradykinin receptor (Homo sapiens), sequence (P30411 whole entry): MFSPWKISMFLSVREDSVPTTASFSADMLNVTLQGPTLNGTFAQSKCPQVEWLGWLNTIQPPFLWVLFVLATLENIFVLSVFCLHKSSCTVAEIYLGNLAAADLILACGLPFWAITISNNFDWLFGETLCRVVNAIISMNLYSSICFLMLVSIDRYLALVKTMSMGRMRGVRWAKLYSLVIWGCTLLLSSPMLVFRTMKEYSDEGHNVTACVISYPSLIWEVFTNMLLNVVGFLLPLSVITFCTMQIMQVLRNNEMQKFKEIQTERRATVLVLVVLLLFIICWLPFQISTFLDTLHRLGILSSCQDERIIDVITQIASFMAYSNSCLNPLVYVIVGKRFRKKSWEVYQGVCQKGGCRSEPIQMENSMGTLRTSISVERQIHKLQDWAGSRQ

SMILES: O=C(N[C@H]1CN2CCC1CC2)c1cc2ccoc2cn1 [PHA-543613]
- Kp at 5 min [1]: 1.5
- inhibition [2]: 16%
- bioavailability [3]: 65%
- inhibition [4]: 14%
- inhibition [5]: < 10%
- inhibition at 1 µM (MAO-B): < 10%
- inhibition [6]: < 10%
- inhibition [7]: 67%
- inhibition [8]: < 10%
- inhibition [9]: < 10%
- Activity (Rattus norvegicus [10]): Active
- inhibition [11]: 12%
- IC50 (Cytochrome P450 2D6): > 10 µM
- inhibition (Homo sapiens [12]): < 10%
- inhibition [13]: < 10%
- inhibition [14]: < 10%
- inhibition [15]: < 10%
- inhibition (Homo sapiens [16]): 11%
- EC50 [17]: 0.065 µM
- inhibition (Homo sapiens [18]): < 10%
- inhibition at 1 µM (MAO-A): < 10%
- inhibition [19]: < 10%
- half-life [20]: 40 min
- inhibition [21]: 13%
- inhibition [22]: < 10%
- concentration (Rattus norvegicus [23]): 14.9 µM
- inhibition [24]: < 10%
- inhibition [25]: < 10%
- inhibition [26]: 14%
- inhibition [27]: < 10%
- inhibition [28]: < 10%
- inhibition [29]: < 10%
